High-throughput results as filed in PubChem BioAssay.
Sampled rows, rich in hits. Any-hit rate of the full collection: about 3.4%.
Wee1 degr inh: Wee1 degradation inhibitors, primary screen, cell-based, HeLa, Wee1K328M-luciferase, luminescence; Wee1-like protein kinase (Homo sapiens), P30291; HeLa Luc-Wee1K328M stability; 100% = proteasome inhibitor MG132 effect; reporter increase, % at 5 µM; 220,000 compounds, 1.2% hits; AID 1321, 2008;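 active = activation above the mean of all tested compounds plus 3 SD, set per screening run, cut at about 8.8% in these data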;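 also: cells exposed to compound for 20 h before luminescence read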
Runt-CBFb FRET: inhibitors of RUNX1 Runt–CBFb binding, primary screen, biochemical, FRET, Cerulean-Runt, Venus-CBFb, uHTS; inhibition, % at 20 µM; 220,000 compounds, 0.46% hits; Cerulean-Runt/Venus-CBFb FRET ratio 530/480, 1 h; Runt-related transcription factor 1 (Homo sapiens) + Core-binding factor subunit beta …;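 active = inhibition over about 50% at 20 µM in the single-dose screen, limit read from the data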
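Reagent – Venus-CBFb binding partner, 100 nM · Assay system – Cerulean-tagged RUNX1 Runt domain (FRET donor) fusion protein · Input – 100 nM per protein · Incubation – two 1 h room-temperature incubations shielded from light · Measured by – FRET fluorescence · Medium – Tris buffer pH 7.5 with salts and BSA · Benchmarks – unlabeled CBFb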
PHOSPHO1 block: PubChem AID 1565; recombinant PHOSPHO1, absorbance phosphatase assay; inhibition, % at 13.3 µM; 290,000 compounds, 1.1% hits; in the data active = inhibition above about 60%
Target sequence (Q8TCT1 whole entry, looked up): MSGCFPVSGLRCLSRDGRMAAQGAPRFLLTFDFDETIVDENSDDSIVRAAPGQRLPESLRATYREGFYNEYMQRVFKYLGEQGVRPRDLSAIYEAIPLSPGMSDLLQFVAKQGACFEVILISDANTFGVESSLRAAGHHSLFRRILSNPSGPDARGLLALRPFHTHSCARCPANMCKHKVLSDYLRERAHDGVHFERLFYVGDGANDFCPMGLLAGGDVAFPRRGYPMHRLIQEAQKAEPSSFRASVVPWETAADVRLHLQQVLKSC
Efa HMGR inh: inhibitors of E. faecalis class II HMGR, primary screen, biochemical, Enterococcus faecalis; 190,000 compounds, 0.41% hits; purified E. faecalis HMGR, NADPH absorbance 340 nm kinetic; inhibition, % at 10 µM; AID 1066, 2008;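 active = inhibition above a set limit, the median over all tested compounds plus 3 SD, cut at about 9.5% in these data; inconclusive = no clear call, values can overlap the other calls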;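 also: enzyme runs in reverse so mevalonate oxidation gives rising NADPH absorbance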
Runt-SMMHC FRET: inhibitors of RUNX1 Runt–CBFb-SMMHC binding, primary screen, biochemical, FRET, Cerulean-Runt, Venus-CBFb-SMMHC, uHTS; Cerulean-Runt/Venus-CBFb-SMMHC FRET ratio 530/480, 1 h; inhibition, % at 20 µM; 220,000 compounds, 0.74% hits;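 active = mean inhibition across duplicate retests at 20 µM reaching about 50%, limit read from the data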;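 also: inhibitors lower the FRET ratio by blocking Runt binding to CBFb-SMMHC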
RanGTP-Impb inh: inhibitors of RanGTP-importin-beta interaction, primary screen, biochemical, FRET, CFP-Ran, YFP-importin-beta, homogeneous. cell-free CFP-Ran/YFP-importin-beta FRET ratio. inhibition, % (test concentration not listed). 300,000 compounds, 1.1% hits;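 active = more than half of the replicate wells show a fall in the fluorescence ratio signal beyond about 16%, limit read from the data, passing the limit was not always enough; inconclusive = exactly half of the replicate wells pass the set limit; inactive = fewer than half of replicates pass the limit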
Wee1 degr conf: Wee1 degradation inhibitors, confirmation, cell-based, HeLa, Wee1K328M-luciferase, luminescence, triplicate. shares compounds with Wee1 degr inh. HeLa Luc-Wee1K328M degradation; vehicle 0%, proteasome-blocked wells 100%. activation, % at 5 µM. 1,100 compounds, 4% hits; in the data active = activation above about 8.9%
Large screens that a line does not name were inactive (follow-up assays come after a bar, where shown).

O=C(CSc1nnc(-c2ccncc2)n1CCc1ccccc1)N1CCCC1	Wee1 degr inh 12 (no result: Efa HMGR inh) | Wee1 degr conf inactive
CS(=O)(=O)c1ccc(NC(=O)CCN2C(=O)C3CCCCC3C2=O)cc1 (centres undefined)	none (no result: Wee1 degr inh, Runt-CBFb FRET, PHOSPHO1 block, Efa HMGR inh, Runt-SMMHC FRET)
CCOC(=O)c1c(NC(=O)C2CC2)sc(C)c1CC	none
O=C(N/N=C1/CC2C=CCC12)c1ccco1 (centres undefined)	none
O=C(Nc1cccs1)Nc1ccc(Br)cc1F	Wee1 degr inh 14 | Wee1 degr conf inactive
O=S(=O)(c1ccc(S(=O)(=O)N(Cc2ccco2)Cc2ccccc2Cl)cc1)N1CCCC1	Wee1 degr inh 27 | Wee1 degr conf inactive
CN(C)c1ccc(/C=C/c2nnnn2-c2ccccc2)cc1	Wee1 degr inh 12 | Wee1 degr conf inactive
O=C(CSc1nnc(-c2ccncc2)o1)N1CCCCCC1	Wee1 degr inh 13, PHOSPHO1 block 68 | Wee1 degr conf inactive
C[C@@H](NC(=O)[C@@H]1Cc2ccccc2CN1)C(=O)Nc1ccc2c(c1)OCCO2	none (no result: Wee1 degr inh, Runt-CBFb FRET, Efa HMGR inh, Runt-SMMHC FRET)
COCCn1c(N)c(Sc2ccc(Cl)cc2)c(=O)[nH]c1=O	none (no result: Wee1 degr inh, Runt-CBFb FRET, Efa HMGR inh, Runt-SMMHC FRET)
Cc1cc(C)n(CCN(C)Cc2nc(Cc3ccccc3F)no2)n1	Wee1 degr inh 11 (no result: Runt-CBFb FRET, Runt-SMMHC FRET) | Wee1 degr conf inactive
Cc1cc(-c2nnc(-c3cccc(Cl)c3)o2)no1	Wee1 degr inh 18.3 (no result: Efa HMGR inh) | Wee1 degr conf inactive
COc1ccc(OC)c(N2C(=O)CC(Cc3ccc(Cl)cc3)C2=O)c1 (centres undefined)	none
Cc1ccc2c(CC(=O)N3CCc4ccccc43)coc2c1	Wee1 degr inh 18 | Wee1 degr conf inactive
Cc1cc(NC(=O)COC(=O)C(Cc2ccccc2)NC(=O)c2ccco2)no1 (centres undefined)	Wee1 degr inh 21 (no result: RanGTP-Impb inh) | Wee1 degr conf inactive
CC1CN(C(C)C(=O)NC(c2ccccc2)c2ccccc2)CC(C)O1 (centres undefined)	none (no result: Wee1 degr inh, Runt-CBFb FRET, Efa HMGR inh, Runt-SMMHC FRET)
CCc1ccc(C(=O)CN2CCSC2=N)cc1	none
c1ccc(Cc2nnc3n2N=C(c2ccccc2)CS3)cc1	none
c1ccc(CSc2nnc(-c3ccccc3)c(-c3ccccc3)n2)cc1	none (no result: Wee1 degr inh, Runt-CBFb FRET, PHOSPHO1 block, Efa HMGR inh, Runt-SMMHC FRET)
C=CCn1c(C(c2ccccc2)c2ccccc2)n[nH]c1=S	none
Cc1noc(C)c1COC(=O)c1ccc(N(C)C)cc1	none
Cc1cc(-n2nnc3ccccc32)nc2ccccc12	Wee1 degr inh 13 | Wee1 degr conf inactive
O=C(NC1CCCC1)c1cc(Cl)ccc1[N+](=O)[O-]	RanGTP-Impb inh inconclusive
Cc1ccc(C(=O)CC(C(=O)O)P(=O)(c2ccccc2)c2ccccc2)cc1 (centres undefined)	Wee1 degr inh 14 | Wee1 degr conf inactive
O=C(Nc1cccc([N+](=O)[O-])c1)Nc1ccc2c(c1)OCCO2	Wee1 degr inh 17 | Wee1 degr conf inactive
Cc1cccc2cc3c(N)c(C(=O)N4CCOCC4)sc3nc12	Wee1 degr inh 14 | Wee1 degr conf inactive
O=C(Cc1ccccc1)Nc1ccccc1N1CCOCC1	Wee1 degr inh 21.4 (no result: Runt-CBFb FRET) | Wee1 degr conf inactive
O=c1[nH]c2ccccc2nc1/C=C/c1ccc(O)cc1	Wee1 degr inh 11.3, RanGTP-Impb inh inconclusive | Wee1 degr conf inactive
Cc1ccccc1CN1CCN(C(=O)c2ccco2)CC1	none (no result: Wee1 degr inh, Runt-CBFb FRET, Efa HMGR inh, Runt-SMMHC FRET)
Cn1c(/C=C/c2ccccc2)nc2ccccc21	none
Cc1nc2ccc(F)cc2cc1C(=O)Nc1ccc(Cl)c(Cl)c1	Wee1 degr inh 15 | Wee1 degr conf inactive
CCCCOC(=O)CSc1nc2ccccc2o1	Wee1 degr inh 11.6 (no result: Efa HMGR inh) | Wee1 degr conf inactive
O=C(Cn1nc(-c2ccccc2Cl)ccc1=O)Nc1ccccc1-c1ccccc1	Wee1 degr inh 25 (no result: Runt-CBFb FRET, Runt-SMMHC FRET) | Wee1 degr conf inactive
CN1CCc2c(sc(NC(=O)c3ccc4ccccc4c3)c2C(N)=O)C1	none (no result: Wee1 degr inh, Runt-CBFb FRET, Efa HMGR inh, Runt-SMMHC FRET, RanGTP-Impb inh)
O=[N+]([O-])c1ccc(O)c(C=Nc2ccc3c(c2)OCO3)c1	RanGTP-Impb inh inconclusive (no result: Efa HMGR inh)
CC(C)C1CC(c2csc(N)n2)CCO1 (centres undefined)	Wee1 degr inh 13 | Wee1 degr conf inactive
CN(/N=C/c1ccncc1)C1=NS(=O)(=O)c2ccccc21	RanGTP-Impb inh inconclusive
OC(COCC(F)(F)C(F)(F)C(F)(F)C(F)F)Cn1c2ccccc2c2ccccc21 (centres undefined)	Wee1 degr inh 10.9 | Wee1 degr conf inactive
COc1ccc(/C=C(/NC(=O)c2ccco2)C(=O)N2CCOCC2)cc1	none (no result: Wee1 degr inh, Runt-CBFb FRET, Efa HMGR inh, Runt-SMMHC FRET)
CC(=O)Nc1ccc(/C=N/Nc2nc3ccccc3s2)cc1	Wee1 degr inh 13 (no result: Efa HMGR inh) | Wee1 degr conf 10
O=C(NC1CCCCC1)c1cc(Cl)ccc1[N+](=O)[O-]	Wee1 degr inh 16 | Wee1 degr conf inactive
C/C(Cc1ccccc1)=N/NC(=O)CNC(=O)C(c1ccccc1)c1ccccc1	Wee1 degr inh 11 (no result: Efa HMGR inh) | Wee1 degr conf inactive
COc1ccc(NC(=O)/C=C2\SC(=O)NC2=O)cc1	Wee1 degr inh 15.2 | Wee1 degr conf inactive
Cc1ccc(-n2nc3c(=O)n(CCCC(=O)NCc4ccc(F)cc4)nc(C)c3c2C)cc1	none (no result: Wee1 degr inh, Runt-CBFb FRET, Efa HMGR inh, Runt-SMMHC FRET)
CN(Cc1ccsc1)C(=O)CCc1nnc(CCCc2ccccc2)o1	Wee1 degr inh 11.2 | Wee1 degr conf inactive
COc1ccc(OC)c(S(=O)(=O)N2CCC(NC(=O)c3ccccc3)CC2)c1	none (no result: Wee1 degr inh, Runt-CBFb FRET, Efa HMGR inh, Runt-SMMHC FRET)
CCOC(=O)C1CCN(S(=O)(=O)c2ccc(NC(C)=O)c(Cl)c2)CC1	Wee1 degr inh 11 (no result: Efa HMGR inh) | Wee1 degr conf inactive
Cc1cc(C)nc(NC(=O)c2ccc(Cl)cc2)n1	Wee1 degr inh 17 | Wee1 degr conf inactive
O=c1[nH]c2ccccc2nc1/C=C(\O)c1cccs1	Wee1 degr inh 15.7 (no result: RanGTP-Impb inh) | Wee1 degr conf 9.6
COc1cccc(NC(=O)CSc2nccn2-c2cccc(OC)c2)c1	none
O=c1cc(O)n(-c2ccccc2F)c(=S)[nH]1	none
CCOc1ccccc1CN1CCNC(=O)C1CC(=O)NCc1nccn1CC (centres undefined)	none (no result: Wee1 degr inh, Runt-CBFb FRET, Efa HMGR inh, Runt-SMMHC FRET)
COc1ccc(CNC(=O)CCC(=O)Nc2nnc(C(F)(F)F)s2)cc1	none (no result: Wee1 degr inh, Runt-CBFb FRET, Efa HMGR inh, Runt-SMMHC FRET)
